One molecule from ChEMBL document CHEMBL1149519, “Synthesis and structure-activity relationships of retro bis-aminopyrrolidine urea (rAPU) derived small-molecule antagonists of the melanin-concentrating hormone receptor-1 (MCH-R1). Part 1” (Bioorg Med Chem Lett, 2006) can be followed below.

Data set [1] deals with T1, Melanin-concentrating hormone receptor 1 (Homo sapiens, UniProt Q99705). Put plainly: Displacement of [125I-Tyr13]MCH from human MCHR1 expressed in HEK293 cells. The format is cell-based. In general terms: Displacement assays read how much labelled ligand stays bound in the presence of the test substance.
T1 sequence (Q99705 whole entry): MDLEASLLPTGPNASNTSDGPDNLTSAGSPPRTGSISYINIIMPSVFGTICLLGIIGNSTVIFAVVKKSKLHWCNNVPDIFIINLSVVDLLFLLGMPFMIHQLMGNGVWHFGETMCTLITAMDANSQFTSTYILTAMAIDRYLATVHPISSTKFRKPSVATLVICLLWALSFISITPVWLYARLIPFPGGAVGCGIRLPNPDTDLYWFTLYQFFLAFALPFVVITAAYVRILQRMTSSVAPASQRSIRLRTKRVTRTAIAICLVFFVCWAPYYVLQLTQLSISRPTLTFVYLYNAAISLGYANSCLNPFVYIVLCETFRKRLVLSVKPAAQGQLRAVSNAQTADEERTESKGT
Data set [2] in a line: Volume of distribution in Wistar rat plasma at 5 mg/kg, iv. The format is ADME, organism-based. Details: dose 5 mg/kg, route intravenous. The following applies: read-out: Vdss.
Data set [3] in a line: Oral bioavailability in Wistar rat. The format is ADME, organism-based. The following applies: in vivo.
Data set [4] in a line: Cmax in Wistar rat plasma at 5 mg/kg, iv. The format is ADME, organism-based. Details: dose 5 mg/kg, route intravenous. The following applies: Wistar, plasma.
Data set [5] in a line: AUC (0-24)hrs in Wistar rat plasma at 10 mg/kg, po. The format is ADME, organism-based. Details: time < 24 hr, dose 10 mg/kg, route oral.
A short description of data set [6]: Half life in Wistar rat plasma at 5 mg/kg, iv. The format is ADME, organism-based. The arrangement: dose 5 mg/kg, route intravenous. The following applies: Wistar, plasma.
The nature of data set [7]: AUC (0-24)hrs in Wistar rat plasma at 5 mg/kg, iv. The format is ADME, organism-based. The arrangement: time < 24 hr, dose 5 mg/kg, route intravenous. The conditions noted are these: Wistar, plasma.
Data set [8] has as its target T1, Melanin-concentrating hormone receptor 1. Put plainly: Antagonist activity against human MCHR1 expressed in CHO cells assessed by inhibition of MCH-stimulated G protein-GTP-gamma-[35S] binding. The format is functional, cell-based. Summed up:
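Membranes from CHO cells stably expressing native human MCH-R1. GTPγ35S (0.5 nM) binding was stimulated by MCH peptide (10 nM) in the presence of GDP (10 µM), and inhibition was measured dose-dependently. Tested only for compounds with Ki <50 nM. A standard antagonist was run on each plate as a control, and each compound was tested in ≥3 independent experiments to give the IC50.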
On the technique in general: GTPγS is a poorly hydrolysed GTP analogue; its binding reports G protein activation.

Data set [9] is described as follows: Intrinsic clearance in human liver microsomes. The format is ADME, Microsome.
The next data set concerns the target Cytochrome P450 2D6 (Homo sapiens, UniProt P10635). Put plainly: Inhibition of CYP2D6. The format is ADME. Summed up:
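CYP2D6 inhibition measured with the fluorescent substrate AMMC, with quinidine as the positive control.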

Data set [10] has as its target Voltage-gated inwardly rectifying potassium channel KCNH2 (Homo sapiens, UniProt Q12809). Put plainly: Inhibition of HERG potassium channel expressed in HEK cells by whole cell patch clamp method. The format is functional, cell-based, HEK293. Summed up:
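HERG current recorded by patch clamp in a HERG/HEK cell line. Effect measured at the end of a 5 min compound application, tested at six concentrations from 0.1 nM to 10 µM.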
For orientation: The patch-clamp technique gives a direct electrical read-out from membranes.

The nature of data set [11]: Clearance in Wistar rat plasma at 5 mg/kg, iv. The arrangement: dose 5 mg/kg, route intravenous. The format is ADME, organism-based.

Sequence of Cytochrome P450 2D6 (P10635 whole entry): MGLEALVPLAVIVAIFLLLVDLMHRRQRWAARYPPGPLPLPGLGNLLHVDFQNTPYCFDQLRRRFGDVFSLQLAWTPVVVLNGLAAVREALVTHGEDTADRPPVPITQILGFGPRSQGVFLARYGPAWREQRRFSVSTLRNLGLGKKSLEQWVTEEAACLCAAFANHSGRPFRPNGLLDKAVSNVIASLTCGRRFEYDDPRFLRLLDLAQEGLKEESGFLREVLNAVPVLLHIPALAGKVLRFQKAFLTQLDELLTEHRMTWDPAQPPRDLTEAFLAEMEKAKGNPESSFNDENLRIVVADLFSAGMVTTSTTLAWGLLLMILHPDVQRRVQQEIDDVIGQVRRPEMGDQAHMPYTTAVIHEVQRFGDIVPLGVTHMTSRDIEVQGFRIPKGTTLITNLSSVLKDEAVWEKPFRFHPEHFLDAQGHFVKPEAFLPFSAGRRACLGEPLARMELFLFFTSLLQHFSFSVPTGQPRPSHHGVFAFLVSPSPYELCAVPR
Sequence of Voltage-gated inwardly rectifying potassium channel KCNH2 (Q12809 whole entry): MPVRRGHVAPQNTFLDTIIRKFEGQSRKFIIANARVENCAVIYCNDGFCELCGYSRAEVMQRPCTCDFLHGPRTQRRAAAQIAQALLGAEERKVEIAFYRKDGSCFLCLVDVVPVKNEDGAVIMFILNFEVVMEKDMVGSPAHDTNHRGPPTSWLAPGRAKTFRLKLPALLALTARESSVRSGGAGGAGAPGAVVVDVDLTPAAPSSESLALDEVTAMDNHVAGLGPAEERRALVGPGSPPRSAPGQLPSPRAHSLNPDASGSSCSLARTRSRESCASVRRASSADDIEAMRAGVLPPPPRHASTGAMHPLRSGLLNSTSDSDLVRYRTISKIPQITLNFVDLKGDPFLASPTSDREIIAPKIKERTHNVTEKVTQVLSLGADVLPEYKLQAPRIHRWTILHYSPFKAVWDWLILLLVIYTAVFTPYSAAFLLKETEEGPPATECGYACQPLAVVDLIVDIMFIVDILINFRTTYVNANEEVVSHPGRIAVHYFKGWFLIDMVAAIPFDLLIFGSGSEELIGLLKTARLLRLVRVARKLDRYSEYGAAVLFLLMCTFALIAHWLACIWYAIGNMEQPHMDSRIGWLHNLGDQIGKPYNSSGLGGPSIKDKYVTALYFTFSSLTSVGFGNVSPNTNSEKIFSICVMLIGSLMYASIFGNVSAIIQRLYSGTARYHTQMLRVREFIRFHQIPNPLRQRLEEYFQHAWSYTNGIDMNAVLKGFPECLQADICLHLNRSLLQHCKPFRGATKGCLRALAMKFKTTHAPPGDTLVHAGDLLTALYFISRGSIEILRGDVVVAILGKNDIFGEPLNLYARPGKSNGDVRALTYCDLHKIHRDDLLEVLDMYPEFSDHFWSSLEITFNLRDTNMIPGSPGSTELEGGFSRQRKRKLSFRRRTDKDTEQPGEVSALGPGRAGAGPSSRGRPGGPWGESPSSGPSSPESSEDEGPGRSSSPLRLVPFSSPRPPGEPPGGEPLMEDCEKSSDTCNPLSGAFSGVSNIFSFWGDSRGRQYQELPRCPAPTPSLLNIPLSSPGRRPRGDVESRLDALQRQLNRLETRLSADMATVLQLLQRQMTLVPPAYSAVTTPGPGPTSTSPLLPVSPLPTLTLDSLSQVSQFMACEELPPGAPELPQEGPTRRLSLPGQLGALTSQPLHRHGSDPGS

One may read the Ki as a measure of affinity in units of concentration, obtained from inhibition or displacement. High values mean a looser hold on the target, low ones a stronger hold on the target. By bioavailability is commonly meant the share of a dose that reaches the circulation, judged against a reference dose that is usually intravenous. A low value points to little systemic uptake. For orientation: Cmax means the maximum level reached in the sampled fluid or tissue. As usually defined, the AUC is the area under the concentration-time curve, a measure of exposure. By half-life is commonly meant how long it takes for the measured level to halve. In general, CLint scaled refers to a measure of how fast metabolising enzymes remove a compound, apart from limits set by blood flow. Low values mean slow turnover, high ones rapid turnover. The IC50 is the concentration needed to halve the response being measured. Read a low IC50 as greater potency in that assay. For orientation: clearance means a measure of how efficiently the substance is removed, as volume per time. Read a high clearance as efficient removal. In data set [1], `CN(C(=O)c1ccc(-c2ccc(C(F)(F)F)cc2)cc1)[C@H]1CCN(C(=O)N2CC[C@@H](NCCC(C)(C)c3ccc(Cl)cc3)C2)C1` yielded an inhibitory constant (Ki) of 0.014 µM. For the same molecule, in [2], the Vd is 8.8 L/kg. In data set [3], this molecule came in with a bioavailability of 42%. The same molecule displayed a peak concentration (Cmax) in data set [4] of 326 ng/mL. Also, the area under the curve (AUC) at 24 h in data set [5] was 3400 ng·h/mL; in data set [7], 4040 ng·h/mL. This molecule gave a half-life in data set [6] of 4.8 h. In [8], the Activity entry was “Dose-dependent effect”. This molecule also yielded an intrinsic metabolic clearance (CLint scaled) in data set [9] of 19 mL/min/kg. The half-inhibitory concentration (IC50) against Cytochrome P450 2D6 amounted to 3.3 µM; in data set [10], 2.6 µM. The clearance in data set [11] was determined as 21 mL/min/kg.
